Reference: ChEMBL document CHEMBL1123083, “Synthesis and antiherpetic activity of (S)-, (R)-, and (+/-)-9-[(2,3-dihydroxy-1-propoxy)methyl]guanine, linear isomers of 2'-nor-2'-deoxyguanosine” (J Med Chem, 1985)
Values after ≈ are worked out from the molar mass of the structure shown. Active and inactive are the calls of the source. No cut-off for these calls is given here.

Experiments:
[1] = test system: Human alphaherpesvirus 2; assay: In vitro anti viral activity tested against HSV-2(Curtis) virus on Rabbit kidney cell cultures.; format: functional; conditions: Human alphaherpesvirus 2, kidney; read-out: ED50 (the source's name)
In short: (§1)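 Confluent primary rabbit kidney monolayers were preincubated with serial drug dilutions in EMEM with 2% fetal calf serum and neomycin. They were then challenged with about 10 TCID50 of HSV-1 Schooler or HSV-2 Curtis and incubated at 37 °C. Cytopathology was scored on day 5. ED50 is the concentration preventing cytopathology in half of the infected cultures.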

[2] = test system: Human alphaherpesvirus 1; assay: In vitro anti viral activity tested against HSV-1(Schooler) virus on Rabbit kidney cell cultures.; format: functional; conditions: Human alphaherpesvirus 1, kidney; read-out: ED50 (the source's name); in short: as §1
[3] = test system: Human alphaherpesvirus 1; assay: Efficacy was evaluated against Systemic HSV-1 infection in mice at a daily dose of 0.8 mg/kg administered subcutaneously; format: ADME, organism-based; set-up: dose 0.8 mg/kg, route subcutaneous; conditions: mouse, in vivo, sc
In short: (§2)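 ICR/Ha mice (10–20 g, mixed sex) were infected intraperitoneally with 50–100 LD50 of HSV-1 Schooler. Subcutaneous dosing of 0.1 mL twice daily for 4 days started immediately after infection. Groups were of about 10 mice. Survival was recorded daily for 15 days and reported as survivors/total and mean survival time (95% CI). Transformed survival times were compared with placebo-treated infected mice (p < 0.05).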

[4] = test system: Human alphaherpesvirus 1; assay: Efficacy was evaluated against Systemic HSV-1 infection in mice at a daily dose of 12.5 mg/kg administered subcutaneously; format: ADME, organism-based; set-up: dose 12.5 mg/kg, route subcutaneous; conditions: mouse, in vivo, sc; in short: as §2
[5] = test system: Human alphaherpesvirus 1; assay: Efficacy was evaluated against Systemic HSV-1 infection in mice at a daily dose of 3.1 mg/kg administered subcutaneously; format: ADME, organism-based; set-up: dose 3.1 mg/kg, route subcutaneous; conditions: mouse, in vivo, sc; in short: as §2
[6] = test system: Human alphaherpesvirus 1; assay: Efficacy was evaluated against Systemic HSV-1 infection in mice at a daily dose of 0.8 mg/kg administered subcutaneously; Tested mice 10; format: organism-based; set-up: dose 0.8 mg/kg, route subcutaneous; conditions: mouse, in vivo, sc; in short: as §2
[7] = test system: Human alphaherpesvirus 1; assay: Efficacy was evaluated against Systemic HSV-1 infection in mice at a daily dose of 12.5 mg/kg administered subcutaneously; Tested mice 10; format: organism-based; set-up: dose 12.5 mg/kg, route subcutaneous; conditions: mouse, in vivo, sc; in short: as §2
[8] = test system: Human alphaherpesvirus 1; assay: Efficacy was evaluated against Systemic HSV-1 infection in mice at a daily dose of 3.1 mg/kg administered subcutaneously; Tested mice 10; format: ADME, organism-based; set-up: dose 3.1 mg/kg, route subcutaneous; conditions: mouse, in vivo, sc; in short: as §2
[9] = test system: Human alphaherpesvirus 1; assay: Evaluated for DNA polymerase inhibition activity against herpes simplex virus-1 (HSV-1); format: functional
In short: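 Step II mixture supplied the phosphorylated test material. Step I: compound with HSV-1 thymidine kinase, 4 h, 37 °C. Step II: then HSV-1-infected HeLa crude extract plus GMP kinase, overnight, 30 °C. A 20 μL sample went to a 1 h, 37 °C DNA polymerase assay at pH 8 with activated salmon sperm DNA, 0.05 mM each dNTP ([³H]dTTP) and infected HeLa extract. (NH₄)₂SO₄ 0.1 M was present for the viral enzyme and omitted for the cellular polymerases. Read-out: TCA-precipitable radioactivity.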

[10] = test system: Human alphaherpesvirus 2; assay: In vitro anti viral activity tested against HSV-2(Curtis) virus on Rabbit kidney cell cultures; 25-50; format: functional; conditions: Human alphaherpesvirus 2, kidney; read-out: ED50 (the source's name); in short: as §1
[11] = test system: DNA polymerase (Homo sapiens); assay: Evaluated for DNA polymerase inhibition activity against HeLa cells.
[12] = test system: Human betaherpesvirus 5; assay: In vitro anti viral activity tested against HCMV(AD169) virus on MRC-5 cell monolayers; NA=Not active at 25 ug/mL; format: functional, organism-based; conditions: MRC5
In short: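 MRC-5 monolayers were infected with HCMV AD169 for 1 h at 37 °C. Compound diluted in maintenance medium was then added and incubation continued for 7 days at 37 °C. Monolayers were stained and plaques counted. ED50 is the concentration reducing plaque number by 50%.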

SMILES | EC50 [1] [µg/mL] | EC50 [2] [µg/mL] | Average survival [3] [days] | Average survival [4] [days] | Average survival [5] [days] | Survivors [6] | Survivors [7] | Survivors [8] | Inhibition [9] [%] | EC50 [10] [µg/mL] | Inhibition [11] [%] | ED50 [12]
Nc1nc(O)c2ncn(COCC(O)CO)c2n1 (stereo not drawn) | 6 (≈ 23.5 µM) | 3 (≈ 11.8 µM) |  |  |  |  |  |  |  |  |  | 
Nc1nc(O)c2ncn(COCC(O)CO)c2n1 (single isomer, unassigned; form 1) [listing 1 of 2 here] |  | 25 (≈ 97.9 µM) | 6.3 | 7.5 | 6.5 | 0 | 1 | 1 | 7 | 25 (≈ 97.9 µM) | 0 | 
Nc1nc(O)c2ncn(COCC(O)CO)c2n1 (single isomer, unassigned; form 1) [listing 2 of 2 here] |  |  |  |  |  |  |  |  |  |  |  | inactive
